In ChEMBL document CHEMBL1165976, “Synthesis and characterization of N,N-dialkyl and N-alkyl-N-aralkyl fenpropimorph-derived compounds as high affinity ligands for sigma receptors” (Bioorg Med Chem, 2010):

Columns and labels:
MDA-MB-231 = experiment: Cytotoxicity against human MDA-MB-231 cells; assay type: functional, cell-based
HCT-15 = experiment: Cytotoxicity against human HCT15 cells; assay type: functional, cell-based
MCF-10A = experiment: Cytotoxicity against human MCF10A cells; assay type: functional, cell-based
DU-145 = experiment: Cytotoxicity against human DU145 cells; assay type: functional, cell-based
[1] = Cytotoxicity against human H1299 cells; assay type: functional, cell-based; settings: NCI-H1299
SF-268 = experiment: Cytotoxicity against human SF268 cells; assay type: functional, cell-based
[2] = target: Sigma non-opioid intracellular receptor 1 (Cavia porcellus, UniProt Q60492); experiment: Displacement of (+)-[3H]pentazocine from sigma 1 receptor in guinea pig liver homogenates after 1 hr by liquid scintillation counting; assay type: tissue-based
Procedure, shortened: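 Microsomal membranes (17,000 g then 100,000 g pellets) from guinea pig liver, 25 µg/well, with 10 nM (+)-[3H]pentazocine and serial competitor concentrations for 1 h at 30°C. Filtered on 0.5% PEI-treated GF/B filters; bound label counted by liquid scintillation. Nonlinear regression, single-site fit; Ki by Cheng-Prusoff.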

[3] = Displacement of [3H]-ditolyl guanidine from sigma 2 receptor in rat liver membranes after 1 hr by liquid scintillation counting; assay type: cell membranes, Membrane
HT-29 = experiment: Cytotoxicity against human HT-29 cells; assay type: functional, cell-based
A549 = experiment: Cytotoxicity against human A549 cells; assay type: functional, cell-based
SK-OV-3 = experiment: Cytotoxicity against human SKOV3 cells; assay type: functional, cell-based
[4] = Selectivity ratio of Ki for sigma 2 receptor in rat liver membranes to Ki for sigma 1 receptor in guinea pig liver homogenates; assay type: cell membranes; settings: Membrane
NCI-H460 = experiment: Cytotoxicity against human NCI-H460 cells; assay type: functional, cell-based
MCF7 = experiment: Cytotoxicity against human MCF7 cells; assay type: functional, cell-based

Sequence of Sigma non-opioid intracellular receptor 1 (Q60492 whole entry): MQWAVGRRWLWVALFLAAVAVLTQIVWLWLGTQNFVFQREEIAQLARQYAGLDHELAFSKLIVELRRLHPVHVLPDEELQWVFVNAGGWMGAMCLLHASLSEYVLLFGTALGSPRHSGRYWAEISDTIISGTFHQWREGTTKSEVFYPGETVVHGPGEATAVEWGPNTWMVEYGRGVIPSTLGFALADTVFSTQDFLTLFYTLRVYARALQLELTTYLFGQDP

Compound | Ki ([2]; read-out: Ki) [µM] | Ki ([3]; read-out: Ki) [µM] | Ratio Ki [4] | Ki [3] | Ki [2] | IC50 (MDA-MB-231) [µM] | IC50 (HCT-15) [µM] | IC50 (MCF-10A) [µM] | IC50 (DU-145) [µM] | IC50 [1] [µM] | IC50 (SF-268) [µM] | IC50 (HT-29) [µM] | IC50 (A549) [µM] | IC50 (SK-OV-3) [µM] | IC50 (NCI-H460) [µM] | IC50 (MCF7) [µM]
CCCN(CCCc1ccc(F)cc1)Cc1ccc(N)cc1 | 0.164 | 2.15 | 13.1 |  |  | > 100 | > 100 | > 100 | > 100 | > 100 | > 100 | > 100 | > 100 | > 100 | > 100 | > 100
CCCCN(CCCC)CCCc1ccc(F)cc1 | 0.0177 | 0.685 | 38.7 |  |  | > 100 | > 100 | > 100 | > 100 | > 100 | > 100 | > 100 | > 100 | 56.2 | > 100 | > 100
CCCCN(CCCC)C(=O)CCc1ccc(F)cc1 | 32.1 | 126 | 3.94 |  |  |  |  |  |  |  |  |  |  |  |  | 
CCCN(CCCc1ccc(F)cc1)Cc1ccc(N)c(I)c1 |  | 133 | 0.339 |  |  |  |  |  |  |  |  |  |  |  |  | 
CCCN(CCCc1ccc(F)cc1)Cc1ccc(N=[N+]=[N-])c(I)c1 | 89 |  | > 571 |  |  |  |  |  |  |  |  |  |  |  |  | 
CCCNCCc1ccc([N+](=O)[O-])cc1 | 2.25 | 53.6 | 23.8 |  |  |  |  |  |  |  |  |  |  |  |  | 
CCCN(Cc1cccc([N+](=O)[O-])c1)C(=O)CCc1ccc(F)cc1 |  | 236 |  |  | Not Active |  |  |  |  |  |  |  |  |  |  | 
CCCNCCCc1ccc(F)cc1 | 0.091 | 0.23 | 2.53 |  |  |  |  |  |  |  |  |  |  |  |  | 
CCCN(CCCc1ccc(F)cc1)CCc1ccc(N=[N+]=[N-])c(I)c1 | 7.24 | 1.29 | 0.178 |  |  | 21.6 | 54.1 | 88.6 | 13.1 | 90.8 | 38.8 | 36.4 | > 100 | > 100 | 40.3 | 16.8

Second part, led by results:

Ki ([2]; read-out: Ki) [µM] | Ki ([3]; read-out: Ki) [µM] | Ratio Ki [4] | Ki [3] | Ki [2] | Compound | IC50 (MDA-MB-231) [µM] | IC50 (HCT-15) [µM] | IC50 (MCF-10A) [µM] | IC50 (DU-145) [µM] | IC50 [1] [µM] | IC50 (SF-268) [µM] | IC50 (HT-29) [µM] | IC50 (A549) [µM] | IC50 (SK-OV-3) [µM] | IC50 (NCI-H460) [µM] | IC50 (MCF7) [µM]
53.6 |  |  | Not Active |  | CCCCCCCCN(CCCCCCCC)C(=O)CCc1ccc(F)cc1 |  |  |  |  |  |  |  |  |  |  | 
0.0003 | 0.404 | 1350 |  |  | CCCCN(CCCC)CCCc1ccc([N+](=O)[O-])cc1 | 57.1 | > 100 | > 100 | 32.7 | > 100 | > 100 | > 100 | > 100 | 27.9 | 40.5 | 22.4
0.665 | 1.65 | 2.49 |  |  | CCCCCCCCN(CCCCCCCC)CCCc1ccc(F)cc1 |  |  |  |  |  |  |  |  |  |  | 
2.59 | 0.12 | 0.046 |  |  | CCCN(CCCc1ccc(F)cc1)CCc1ccc(N)cc1 | 68.1 | > 100 | > 100 | > 100 | > 100 | > 100 | > 100 | > 100 | 20.2 | 44.8 | 41.3
0.006 | 0.0836 | 13.9 |  |  | CCCN(CCCc1ccc([N+](=O)[O-])cc1)CCc1ccc(N)cc1 | > 100 | > 100 | > 100 | > 100 | > 100 | > 100 | > 100 | > 100 | > 100 | > 100 | 88.1
